The source of these data is ChEMBL document CHEMBL1212751, “Pharmacokinetics of artemether-lumefantrine and artesunate-amodiaquine in children in Kampala, Uganda” (Antimicrob Agents Chemother, 2010).

Broadly, the AUC(0-inf) is the area under the concentration-time curve extrapolated to infinity. For orientation: AUC means concentration integrated over time. The Cmax is the highest concentration seen after dosing. The half-life is how long it takes for the measured level to halve.

A short description of data set [1]: AUC (0-infinity) in healthy human adult at 600 mg administered as single dose. The conditions noted are these: plasma. Format: ADME, organism-based. Also noted: dose 600 mg, time infinity.
Data set [2] deals with Homo sapiens. Briefly: AUC (0-infinity) in Ugandan children patient with uncomplicated malaria assessed as desethylamodiaquine level at 10 mg/kg, perorally qd on first 2 days and then 5 mg/kg, perorally on third day co-administered with artesunate at 4 mg/kg, perorally bid for 3 days. Also noted: dose 10 mg/kg, time infinity, route oral. Format: ADME, organism-based, Plasma. Conditions: in vivo, po. Summed up: (§1)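 Oral AQ-AS was given for 3 days with food and fat to Ugandan children aged 5–13 y (n = 21). Venous blood was drawn pre-last dose and at 2, 4, 8, 24 and 120 h after it. For AQ-DEAQ, plasma was cold-centrifuged at 3,000 × g for 15 min and stored at −80°C. AUC0-∞ used trapezoids plus Clast/λz, with λz usually from the last three points.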

The subject of data set [3] is Homo sapiens. Briefly: AUC (0-120 hrs) in Ugandan children patient with uncomplicated malaria assessed as desethylamodiaquine level at 10 mg/kg, perorally qd on first 2 days and then 5 mg/kg, perorally on third day co-administered with artesunate at 4 mg/kg, perorally bid for 3 days. Format: ADME, organism-based, Plasma. Further details: dose 10 mg/kg, time < 120 hr, route oral. Conditions: in vivo, po.

The subject of data set [4] is Homo sapiens. Briefly: Cmax in Ugandan children patient with uncomplicated malaria assessed as desethylamodiaquine level at 10 mg/kg, perorally qd on first 2 days and then 5 mg/kg, perorally on third day co-administered with artesunate at 4 mg/kg, perorally bid for 3 days. Format: ADME, organism-based. Further details: dose 10 mg/kg, route oral. The conditions noted are these: in vivo, po. In a few lines:
as §1

The nature of data set [5]: Half life in Ugandan children patient with uncomplicated malaria at 10 mg/kg, perorally qd on first 2 days and then 5 mg/kg, perorally on third day co-administered with artesunate at 4 mg/kg, perorally bid for 3 days. Format: ADME, organism-based. Conditions: human, in vivo, po. In a few lines:
as §1

Data set [6] in a line: AUC (0-infinity) in Ugandan children patient with uncomplicated malaria at 10 mg/kg, perorally qd on first 2 days and then 5 mg/kg, perorally on third day co-administered with artesunate at 4 mg/kg, perorally bid for 3 days. Format: ADME, organism-based. Further details: dose 10 mg/kg, time infinity, route oral. Conditions: human, plasma, po. In a few lines:
as §1

The nature of data set [7]: AUC (0-8 hrs) in Ugandan children patient with uncomplicated malaria at 10 mg/kg, perorally qd on first 2 days and then 5 mg/kg, perorally on third day co-administered with artesunate at 4 mg/kg, perorally bid for 3 days. Format: ADME, organism-based. Also noted: dose 10 mg/kg, time < 8 hr, route oral. Conditions: human, plasma, po.
Data set [8] in a line: Cmax in Ugandan children patient with uncomplicated malaria at 10 mg/kg, perorally qd on first 2 days and then 5 mg/kg, perorally on third day co-administered with artesunate at 4 mg/kg, perorally bid for 3 days. Further details: dose 10 mg/kg, route oral. Conditions: human, in vivo, po. Format: ADME, organism-based. In a few lines: as §1
The subject of data set [9] is Homo sapiens. Kind of data set: Half life in Ugandan children patient with uncomplicated malaria assessed as desethylamodiaquine level at 10 mg/kg, perorally qd on first 2 days and then 5 mg/kg, perorally on third day co-administered with artesunate at 4 mg/kg, perorallybid for 3 days. Format: ADME, organism-based. Conditions: in vivo, po. In a few lines:
as §1

Data set [10] has as its system Homo sapiens. Kind of data set: AUC (0-infinity) in healthy human adult assessed as desethylamodiaquine level at 600 mg administered as single dose. Further details: dose 600 mg, time infinity. The conditions noted are these: in vivo. Format: ADME, organism-based, Plasma.
For data set [11], the system named is Homo sapiens. Briefly: Plasma concentration in Nigerian human adult malaria patient assessed as desethylamodiaquine level at 25 mg/kg measured on seventh day post dose. Conditions: in vivo.
The subject of data set [12] is Homo sapiens. Kind of data set: Plasma concentration in Gabonian malarial children aged 6 months to 10 years assessed as desethylamodiaquine level at 30 mg/kg measured on third day post dose. Conditions: in vivo.
Data set [13] has as its system Homo sapiens. Kind of data set: Half life in Ugandan children patient with uncomplicated malaria assessed as dihydroartemisin administered twice daily for 3 days as 20/120 mg tablets containing artemether-lumefantrine combination. Format: ADME, organism-based. The conditions noted are these: in vivo, po, 72 h. Summed up: (§2)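 Children (5–13 y, n = 20) took AL twice daily for 3 days by weight band (20–24 kg, 2 tablets; 25–34 kg, 3; >34 kg, 4), each dose with 250 ml milk (3.3 g fat). Plasma was sampled 0–120 h after the morning last dose. AR and DHA were measured by LC-MS/MS; LR by HPLC-UV (LLOQ 25 ng/ml). Values below LLOQ were treated as missing.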

Data set [14] relates to Homo sapiens. Briefly: AUC (0-infinity) in Ugandan children patient with uncomplicated malaria assessed as dihydroartemisin administered twice daily for 3 days as 20/120 mg tablets containing artemether-lumefantrine combination. Format: ADME, organism-based, Plasma. Further details: dose 120 mg, time infinity. Conditions: in vivo, po, 72 h. Summed up: as §2
The test system of data set [15] is Homo sapiens. Kind of data set: Cmax in Ugandan children patient with uncomplicated malaria assessed as dihydroartemisin administered twice daily for 3 days as 20/120 mg tablets containing artemether-lumefantrine combination. Format: ADME, organism-based. Also noted: dose 120 mg. Conditions: in vivo, po, 72 h. Summed up:
as §2

The nature of data set [16]: Half life in Ugandan children patient with uncomplicated malaria administered twice daily for 3 days as 20/120 mg tablets containing artemether-lumefantrine combination. Format: ADME, organism-based. The conditions noted are these: human, in vivo, po. In a few lines: as §2
Data set [17] can be described thus: Cmax in Ugandan children patient with uncomplicated malaria administered twice daily for 3 days as 20/120 mg tablets containing artemether-lumefantrine combination. Also noted: dose 120 mg. Format: ADME, organism-based. The conditions noted are these: human, in vivo, oral. Summed up:
as §2

A short description of data set [18]: AUC (0-infinity) in Ugandan children patient with uncomplicated malaria administered twice daily for 3 days as 20/120 mg tablets containing artemether-lumefantrine combination. Format: ADME, organism-based. Also noted: dose 120 mg, time infinity. Conditions: human, plasma, po. Summed up:
as §2

The subject of data set [19] is Homo sapiens. Kind of data set: Half life in Ugandan children patient with uncomplicated malaria assessed as dihydroartemisinin level at 4 mg/kg, perorally bid for 3 days co-administered with amodiaquine at 10 mg/kg, perorally qd on first 2 days and then 5 mg/kg, perorally on third day. Format: ADME, organism-based. Conditions: in vivo, po. In a few lines:
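Ugandan children aged 5–13 y (n = 21) were dosed with food and fat. Venous blood (3 ml) was drawn before the last dose and at 2, 4, 8, 24 and 120 h after it. Samples were iced, cold-centrifuged within 30 min, and the plasma was stored at −80°C. DHA was assayed by SPE LC-MS/MS in positive ion mode. λz came from terminal regression, usually the last three points. Values are geometric means (90% CIs).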

Data set [20] deals with Homo sapiens. Briefly: AUC (0-infinity) in Ugandan children patient with uncomplicated malaria assessed as dihydroartemisinin level at 4 mg/kg, perorally […] co-administered with amodiaquine at 10 mg/kg, perorally qd on first 2 days and then 5 mg/kg, perorally on third day. Also noted: dose 4 mg/kg, time infinity, route oral. Conditions: in vivo, po. Format: ADME, organism-based, Plasma. Summed up: (§3)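 Ugandan children aged 5–13 y with uncomplicated malaria (n = 21) were dosed once daily for 3 days, with food and fat. Venous plasma was sampled before the last dose and 2, 4, 8, 24 and 120 h after it, cold-centrifuged and stored at −80°C. AS and DHA were measured by solid-phase extraction LC-MS/MS (positive ion mode). AUC0-∞ used the linear up-log down trapezoidal rule; Cmax was observed.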

Data set [21] concerns Homo sapiens. Briefly: Cmax in Ugandan children patient with uncomplicated malaria assessed as dihydroartemisinin level at 4 mg/kg, perorally […] for 3 days co-administered with amodiaquine at 10 mg/kg, perorally qd on first 2 days and then 5 mg/kg, perorally on third day. Also noted: dose 4 mg/kg, route oral. Format: ADME, organism-based. The conditions noted are these: in vivo, po. In a few lines: as §3

Data set [22] can be described thus: AUC (0-infinity) in Ugandan children patient with uncomplicated malaria at 4 mg/kg, perorally […] for 3 days co-administered with amodiaquine at 10 mg/kg, perorally qd on first 2 days and then 5 mg/kg, perorally on third day. Format: ADME, organism-based. Further details: dose 4 mg/kg, route oral, time infinity. The conditions noted are these: human, plasma, po. Summed up:
as §3

Data set [23] is described as follows: Cmax in Ugandan children patient with uncomplicated malaria at 4 mg/kg, perorally […] for 3 days co-administered with amodiaquine at 10 mg/kg, perorally qd on first 2 days and then 5 mg/kg, perorally on third day. The conditions noted are these: human, in vivo, po. Format: ADME, organism-based. Further details: dose 4 mg/kg, route oral. Summed up: as §3

Consider `CCN(CC)Cc1cc(Nc2ccnc3cc(Cl)ccc23)ccc1O.Cl`, for which the AUC(0-inf) came out at 154 ng·h/mL in [1] and 39.3 ng·h/mL in data set [6]. In addition, the results for the AUC with Homo sapiens [2], with Homo sapiens [3] and with Homo sapiens [10] were 14770 ng·h/mL, 11242 ng·h/mL and 8437 ng·h/mL, respectively. The peak concentration (Cmax) amounted to 235 ng/mL in the data set with Homo sapiens [4] and 5.2 ng/mL in data set [8]. For the same compound, in data set [5], the half-life was 3.3 h. Also, in data set [7], the AUC at 8 h was found to be 28.9 ng·h/mL. Also, in the data set with Homo sapiens [9], the t1/2 turned out to be 60 h. The results for the Concentration with Homo sapiens [11] and in the data set on Homo sapiens [12] were 62 ng/mL and 149 ng/mL, respectively.

Turning to `CO[C@H]1O[C@@H]2O[C@@]3(C)CC[C@H]4[C@H](C)CC[C@@H]([C@H]1C)[C@@]24OO3` [ARTEMETHER], the t1/2 in the data set with Homo sapiens [13] was found to be 1.9 h. The AUC in the data set on Homo sapiens [14] is 382 ng·h/mL. For the same compound, the Cmax in the data set on Homo sapiens [15] is 119 ng/mL; in [17] it was 34 ng/mL. Also, the half-life in data set [16] is 3.9 h. Further, the AUC(0-inf) in data set [18] stood at 168 ng·h/mL.

For `C[C@H]1[C@H](OC(=O)CCC(=O)O)O[C@@H]2O[C@@]3(C)CC[C@H]4[C@H](C)CC[C@@H]1[C@@]24OO3` [ARTESUNATE], the t1/2 with Homo sapiens [19] came out at 1.3 h. In addition, in the data set with Homo sapiens [20], the AUC came to 1404 ng·h/mL. The Cmax with Homo sapiens [21] was 473 ng/mL; in data set [23] it was 51.3 ng/mL. In addition, in data set [22], the AUC(0-inf) was 113 ng·h/mL.

On to `CCCCN(CCCC)CC(O)c1cc(Cl)cc2c1-c1ccc(Cl)cc1/C2=C/c1ccc(Cl)cc1` (stereo unspecified) [LUMEFANTRINE], for which, in data set [16], the half-life was 32.7 h. The Cmax in data set [17] worked out at 6760 ng/mL. Besides, in data set [18], the AUC(0-inf) was found to be 210000 ng·h/mL.
